Measured values as given in ChEMBL document CHEMBL3400051, “Five new phorbol esters with cytotoxic and selective anti-inflammatory activities from Croton tiglium” (Bioorg Med Chem Lett, 2015).

What was measured:
[1] = test system: K562; assay: Cytotoxicity against human K562 cells assessed as cell viability after 72 hrs by CCK8 assay; format: functional, cell-based; settings: K562, 72 h
In short: (§1)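 Cells grown in RPMI or DMEM with 10% FBS and 1% penicillin/streptomycin at 37 °C, 5% CO2. Seeded at 400-800 cells/well in 384-well plates, treated with a range of compound concentrations or solvent control for 72 h. CCK8 reagent added, absorbance read at 450 nm; IC50 from dose-response curves. Taxol positive control.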

[2] = target: T1, Prostaglandin G/H synthase 2 (Homo sapiens, UniProt P35354)
T1 sequence (P35354 whole entry): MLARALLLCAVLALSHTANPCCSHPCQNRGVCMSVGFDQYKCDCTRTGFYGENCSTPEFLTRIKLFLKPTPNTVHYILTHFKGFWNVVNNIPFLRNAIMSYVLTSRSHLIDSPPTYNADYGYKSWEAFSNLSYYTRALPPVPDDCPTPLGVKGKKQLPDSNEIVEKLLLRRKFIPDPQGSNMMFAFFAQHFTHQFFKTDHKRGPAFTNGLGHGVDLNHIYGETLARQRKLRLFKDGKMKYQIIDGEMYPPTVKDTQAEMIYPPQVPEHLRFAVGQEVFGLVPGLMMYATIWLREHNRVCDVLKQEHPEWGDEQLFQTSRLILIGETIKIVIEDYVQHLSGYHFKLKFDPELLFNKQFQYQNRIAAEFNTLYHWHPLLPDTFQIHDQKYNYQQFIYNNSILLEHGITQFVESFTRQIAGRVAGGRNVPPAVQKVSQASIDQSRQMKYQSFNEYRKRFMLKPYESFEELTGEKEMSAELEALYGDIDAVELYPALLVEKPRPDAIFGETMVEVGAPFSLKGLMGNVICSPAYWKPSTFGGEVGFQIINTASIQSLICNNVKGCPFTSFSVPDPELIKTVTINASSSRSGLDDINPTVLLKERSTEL

[3] = target: T2, Prostaglandin G/H synthase 1 (Ovis aries, UniProt P05979); assay: Inhibition of ovine COX1 using fluorometric substrate after 15 mins
T2 sequence (P05979 whole entry): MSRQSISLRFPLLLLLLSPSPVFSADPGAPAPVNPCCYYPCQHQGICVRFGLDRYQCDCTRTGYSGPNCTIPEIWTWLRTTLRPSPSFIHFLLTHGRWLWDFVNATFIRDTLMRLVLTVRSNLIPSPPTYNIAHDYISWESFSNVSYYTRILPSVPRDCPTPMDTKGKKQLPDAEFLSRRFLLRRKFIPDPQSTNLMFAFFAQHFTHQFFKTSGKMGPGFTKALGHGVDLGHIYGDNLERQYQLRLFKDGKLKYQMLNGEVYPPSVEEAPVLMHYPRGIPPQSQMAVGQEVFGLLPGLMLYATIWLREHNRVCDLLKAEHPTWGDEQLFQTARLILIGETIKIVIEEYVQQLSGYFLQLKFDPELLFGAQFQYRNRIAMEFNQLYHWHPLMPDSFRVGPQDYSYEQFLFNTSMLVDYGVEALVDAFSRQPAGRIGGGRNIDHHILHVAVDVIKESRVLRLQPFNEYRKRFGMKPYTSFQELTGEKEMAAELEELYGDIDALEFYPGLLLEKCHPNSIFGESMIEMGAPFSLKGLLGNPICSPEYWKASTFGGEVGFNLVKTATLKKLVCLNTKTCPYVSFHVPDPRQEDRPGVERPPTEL

[4] = test system: MOLT-4; assay: Cytotoxicity against human MOLT4 cells assessed as cell viability after 72 hrs by CCK8 assay; format: functional, cell-based; settings: MOLT-4, 72 h; in short: as §1
[5] = Cytotoxicity against human HL60 cells assessed as cell viability after 72 hrs by CCK8 assay; format: functional, cell-based; settings: HL-60, 72 h; in short: as §1
[6] = Cytotoxicity against human U937 cells assessed as cell viability after 72 hrs by CCK8 assay; format: functional, cell-based; settings: U-937, 72 h; in short: as §1
[7] = test system: HeLa; assay: Cytotoxicity against human HeLa cells assessed as cell viability after 72 hrs by CCK8 assay; format: functional, cell-based; in short: as §1
[8] = test system: NCI-H1975; assay: Cytotoxicity against human NCI-H1975 cells assessed as cell viability after 72 hrs by CCK8 assay; format: functional, cell-based; settings: NCI-H1975, 72 h; in short: as §1
[9] = Cytotoxicity against human LX2 cells after 44 hrs by MTT assay; format: cell-based; settings: LX-2, 44 h
In short: (§2)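 Cells cultured in 88% DMEM, 12% FBS, 100 units/mL penicillin and streptomycin. Seeded at 2 × 10^5 cells/mL, 24 h at 37 °C in 5% CO2, then medium replaced with compound in growth medium at 80, 40, 20, 10 and 5 concentrations for 44 h. MTT (5 mg/mL) added for a further 4 h; absorbance at 490 nm. Untreated cells as negative control, Taxol positive control.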

[10] = test system: HEK-293T; assay: Cytotoxicity against human 293T cells after 44 hrs by MTT assay; format: cell-based; in short: as §2
[11] = test system: DU-145; assay: Cytotoxicity against human DU145 cells assessed as cell viability after 72 hrs by CCK8 assay; format: functional, cell-based; settings: DU-145, 72 h; in short: as §1
[12] = Cytotoxicity against human SGC7901 cells assessed as cell viability after 72 hrs by CCK8 assay; format: functional, cell-based; settings: SGC-7901, 72 h; in short: as §1
[13] = test system: MCF7; assay: Cytotoxicity against human MCF7 cells assessed as cell viability after 72 hrs by CCK8 assay; format: functional, cell-based; settings: MCF7, 72 h; in short: as §1
[14] = test system: A549; assay: Cytotoxicity against human A549 cells assessed as cell viability after 72 hrs by CCK8 assay; format: functional, cell-based; settings: A549, 72 h; in short: as §1

| IC50 [2] | IC50 [3] | SMILES | IC50 [1] | IC50 [4] | IC50 [5] | IC50 [6] | IC50 [7] | IC50 [8] | IC50 [9] | IC50 [10] | IC50 [11] | IC50 [12] | IC50 [13] | IC50 [14] |
| --- | --- | --- | --- | --- | --- | --- | --- | --- | --- | --- | --- | --- | --- | --- |
| > 50 µM | > 50 µM | CC(=O)O[C@@H]1[C@@H](C)[C@@]2(O)[C@@H](C=C(CO)C[C@]3(O)C(=O)C(C)=C[C@@H]23)[C@@H]2C(C)(C)[C@]12OC(=O)C(C)C | 4 µM | 2.4 µM | 12 µM | 6.8 µM | 3.9 µM | 10 µM | > 500 µM | 292 µM | 7.2 µM | 13 µM | 13 µM | 5.8 µM |
| 8.5 µM | 0.14 µM | CCC(C)C(=O)O[C@@]12[C@H](OC(=O)c3ccccc3)[C@@H](C)[C@@]3(O)[C@@H](C=C(CO)C[C@]4(O)C(=O)C(C)=C[C@@H]34)[C@@H]1C2(C)C (stereo partly drawn) | 15 µM | 12 µM | 6.8 µM | 17 µM | 4.6 µM | 3.3 µM | > 500 µM | 420 µM | 4.3 µM | 10 µM | 20 µM | 6.9 µM |
| > 50 µM | > 50 µM | C/C=C(\C)C(=O)O[C@@H]1[C@@H](C)[C@@]2(O)[C@@H](C(=O)C(CO)=C[C@]3(O)C(=O)C(C)=C[C@@H]23)[C@@H]2C(C)(C)[C@]12OC(=O)C(C)CC (stereo partly drawn) | 17 µM | 4.8 µM | 10 µM | 21 µM | 5 µM | 10 µM | > 500 µM | 455 µM | 10 µM | 23 µM | 20 µM | 19 µM |
| > 50 µM | > 50 µM | CCC(C)C(=O)O[C@@]12[C@H](O)[C@@H](C)[C@]3(O)[C@@H]4C=C(C)C(=O)[C@@H]4CC(CO)=C[C@H]3[C@@H]1C2(C)C (stereo partly drawn) | 8 µM | 9.9 µM | 9.8 µM | 18 µM | 10 µM | 3.3 µM | > 500 µM | 191 µM | 10 µM | 5.4 µM | 24 µM | 4.5 µM |
| > 50 µM | > 50 µM | CCC(C)C(=O)O[C@@]12[C@H](OC(C)=O)[C@@H](C)[C@@]3(O)[C@@H](C(=O)C(CO)=C[C@]4(O)C(=O)C(C)=C[C@@H]34)[C@@H]1C2(C)C (stereo partly drawn) | 7.2 µM | 10 µM | 9.9 µM | 14 µM | 10 µM | 10 µM | 352 µM | 147 µM | 11 µM | > 50 µM | > 50 µM | > 50 µM |

Second part, the compound before the results:

| SMILES | IC50 [2] | IC50 [3] | IC50 [1] | IC50 [4] | IC50 [5] | IC50 [6] | IC50 [7] | IC50 [8] | IC50 [9] | IC50 [10] | IC50 [11] | IC50 [12] | IC50 [13] | IC50 [14] |
| --- | --- | --- | --- | --- | --- | --- | --- | --- | --- | --- | --- | --- | --- | --- |
| C/C=C(\C)C(=O)O[C@@H]1[C@@H](C)[C@@]2(O)[C@@H](C=C(CO)C[C@]3(O)C(=O)C(C)=C[C@@H]23)[C@@H]2C(C)(C)[C@]12OC(=O)C(C)CC (stereo partly drawn) | > 50 µM | > 50 µM | 2.2 µM | 1 µM | 1.2 µM | 2.6 µM | 10 µM | 10 µM | > 500 µM | 157 µM | 5 µM |  |  |  |
| C/C=C(\C)C(=O)O[C@@H]1[C@@H](C)[C@@]2(O)[C@@H](C=C(CO)C[C@]3(O)C(=O)C(C)=C[C@@H]23)[C@@H]2C(C)(C)[C@]12OC(=O)C(C)C | > 50 µM | > 50 µM | 4.4 µM | 1.1 µM | 1.2 µM | 5.5 µM | 9.2 µM | 10 µM | > 500 µM | 171 µM | 1.1 µM | 43 µM | > 50 µM | 32 µM |
| CC(=O)O[C@H]1C(=O)[C@@]2(C)[C@H]([C@H](OC(=O)c3ccccc3)[C@]3(O)C[C@H](OC(=O)[C@H](O)[C@@H](NC(=O)c4ccccc4)c4ccccc4)C(C)=C1C3(C)C)[C@]1(OC(C)=O)CO[C@@H]1C[C@@H]2O [PACLITAXEL] |  |  | 0.0052 µM | 0.0022 µM | 0.0018 µM | 0.0025 µM |  | 0.0077 µM |  |  | 0.0034 µM | 0.0051 µM | 0.0062 µM |  |
